# core dimer inh: inhibitors of HCV core protein dimerization, primary screen, biochemical, TR-FRET, high-throughput; inhibition, % at 5 µM; TR-FRET GST/Flag-core106 dimerization, 1536-well; 0.33% of 300,000 active;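 active = inhibition above the mean of all tested compounds plus 3 SD, set per screening campaign, cut at about 45% in these data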
#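 System: GST/Flag-tagged HCV core106 proteins. Incubation: compound-protein-antibody incubation 4 h at 22.5 °C. Technique: HTRF with 340 nm excitation, 617/671 nm emission. Medium: KF-containing HEPES buffer, pH 7.45, DTT, CHAPS, BSA. Read-out: inhibition (%) from 671 over 617 nm ratio. Also added: Eu(K)-anti-GST 90 ng/mL plus XL665-anti-Flag 1 µg/mL.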
# UBC9 SUMO inh: inhibitors of in vitro SUMOylation cascade, primary screen, biochemical, HTRF, uHTS. SUMO-conjugating enzyme UBC9 (Homo sapiens), P63279. HTRF SUMOylation assay, SAE1/SAE2 + UBC9. inhibition, % at 35 µM. 0.36% of 290,000 active. AID 2006, 2009; in the data active = inhibition above about 50%, passing the limit was not always enough; inconclusive = no clear call, values can overlap the other calls
# eIF4E-4G inh: eIF4E–eIF4G protein interaction inhibitors, primary screen, biochemical, uHTS, TR-FRET, eIF4GI fragment | TR-FRET eIF4E-eIF4GI(517-606) binding, 2 h | inhibition, % at 21.7 µM | 0.37% of 220,000 active | Eukaryotic translation initiation factor 4E (Mus musculus) + Eukaryotic translation …;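 active = inhibition above about 30%, limit read from the data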;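 also: 0% = full FRET control wells and 100% = background wells lacking eIF4GI fragment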
# eIF4H inh: human eIF4H binding inhibitors, primary screen, translation initiation inhibitor project, biochemical, uHTS, fluorescence polarization. Eukaryotic translation initiation factor 4H (Homo sapiens), Q15056. eIF4H fluorescence polarization binding assay. 0.94% of 290,000 active. inhibition, % at 35 µM;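 also: calls also rest on retests at 20 µM and on dose response follow-up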
# PABP polyA inh: PABP poly(A) RNA binding inhibitors, primary screen, biochemical, fluorescence polarization, uHTS. Polyadenylate-binding protein 1 (Homo sapiens), P11940. calls only at 35 µM. 1% of 290,000 active. AID 2014, 2009;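 also: calls also rest on retests at 20 µM and on dose response follow-up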
# Target sequence (P11940 whole entry, looked up): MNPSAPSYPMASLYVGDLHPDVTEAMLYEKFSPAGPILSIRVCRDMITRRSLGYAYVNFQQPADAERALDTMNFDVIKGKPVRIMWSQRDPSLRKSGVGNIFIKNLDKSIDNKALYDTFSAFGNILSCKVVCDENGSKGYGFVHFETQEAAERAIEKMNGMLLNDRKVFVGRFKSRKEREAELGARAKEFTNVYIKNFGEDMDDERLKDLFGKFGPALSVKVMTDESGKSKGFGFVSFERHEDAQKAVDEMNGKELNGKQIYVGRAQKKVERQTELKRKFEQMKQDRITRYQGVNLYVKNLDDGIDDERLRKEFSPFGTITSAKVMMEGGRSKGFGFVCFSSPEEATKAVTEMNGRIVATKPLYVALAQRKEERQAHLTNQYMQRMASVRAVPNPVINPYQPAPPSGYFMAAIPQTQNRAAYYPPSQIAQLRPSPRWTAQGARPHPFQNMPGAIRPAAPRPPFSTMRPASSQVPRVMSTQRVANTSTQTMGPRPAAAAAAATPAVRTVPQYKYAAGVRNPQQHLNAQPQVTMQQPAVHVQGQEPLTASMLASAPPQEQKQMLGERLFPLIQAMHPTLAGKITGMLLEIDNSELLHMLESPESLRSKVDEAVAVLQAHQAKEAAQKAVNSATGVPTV
# MLLE-PAM2 inh: inhibitors of PABP1 MLLE–PAM2 peptide binding, primary screen, biochemical, fluorescence polarization, FITC-PAM2, GST-MLLE; 0.36% of 360,000 active; inhibition, % at 20 µM; Polyadenylate-binding protein 1 (Homo sapiens), P11940; in the data active = inhibition above about 35%, passing the limit was not always enough;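 also: plate controls were DMSO wells with GST-MLLE for no effect and wells lacking GST-MLLE protein for full effect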
# Starred values were filed as active, the others as inactive; i = inactive; u = inconclusive; x = no result given; + = active, no number; [ ] = dose if it differs, or a comment. This is a sample that favours compounds with a hit; in the whole collection about 1.8% have one here. Unless noted, no rule for the calls is given here.
SMILES,core dimer inh,UBC9 SUMO inh,eIF4E-4G inh,eIF4H inh,PABP polyA inh,MLLE-PAM2 inh
Cc1ccc(N2C(=O)/C(=C\c3ccco3)SC2=S)cc1,37.3,27.4,5.6,77.4*,+,8.6
Cc1[nH]c2ccc(C(=O)NCCN3CCOCC3)cc2c1C,-4.6,16.2,x,-6.3,i,0.9
CN(C)CCCNC(=O)c1ccc(=O)[nH]n1,-3.6,-5.8,0.0,91.1*,+,-4.2
Cc1cc(Cl)ccc1C(=O)C1CCCN(C(=O)CN2CCOC2=O)C1 (stereo not drawn),x,2.2,x,67.7,i,-9.0
Cc1sc(/N=C/c2c(O)ccc3ccccc23)c(C#N)c1C,2.3,-4.8,-11.8,5.3,i,x
Cc1nnc(NC(=O)CSc2nc(C(C)C)nc3ccccc23)s1,2.2,14.7,x,-3.9,i,37.3*
COc1cc(/C=C2\CCc3c2nc2ccccc2c3C(=O)O)cc(OC)c1OC,9.8,54.2*,27.6,86.7*,+,2.3
Cn1cc(C(=O)N/N=C/C(Br)=C\c2ccccc2)ccc1=O,-5.1,-21.0,-3.2,56.7*,+,-6.3
CC1CN=C(N(C(=O)Nc2ccccc2)C(C)c2ccccc2)S1 (stereo not drawn),-1.1,4.4,0.6,-3.8,i,6.0
CS(=O)(=O)N(CC(=O)NC1CC1)C1CCCCC1,-3.9,-6.9,7.1,+,i,5.9
NS(=O)(=O)c1ccc(CNC(=O)c2ccc(C(=O)c3ccccc3)cc2)cc1,x,x,x,x,x,-7.9
O=C1/C(=C\c2ccco2)NC(=S)N1c1ccccc1,18.1,1.7,2.8,60.4,+,1.4
Cc1ccc(NC(=O)CN(C)CC(=O)Nc2ccc(N3CCOCC3)cc2)c([N+](=O)[O-])c1,-6.2,12.6,-4.5,2.0,i,-2.2
CCOC(=O)N1CCN(C(=O)c2cccn3c(=O)c4cc(Br)ccc4nc23)CC1,-3.6,51.2*,3.6,-2.3,i,-2.4
COc1ccc(/C=N/n2cnnc2SCc2ccccc2)cc1,1.5,3.7,-1.9,5.2,i,3.7
CN(c1ccc(O)cc1)c1nc(-c2cccs2)cs1,-0.4,-9.3,1.1,-6.7,i,-0.1
COc1ccc(S(=O)(=O)NC(=O)C2(C)CCN2C(=O)C2(c3ccccc3)CC2)cc1 (stereo not drawn),x,x,x,x,x,7.7
CCCCC1OC23CCCCC2C(C#N)(C(=N)O3)C1(C#N)C#N (stereo not drawn),5.3,13.6,13.0,u,u,48.2*
COc1ccc(OC)c(CN2CCN(c3ccc(S(=O)(=O)N4CCCC4)cn3)CC2)c1,x,x,x,x,x,11.9
O=C(NCc1ccco1)c1sc(=S)n2c1[nH]c(=O)c1ccccc12,-4.9,16.8,4.4,5.0,i,44.6*
COc1ccc(NC(=O)CSc2nnc(CCC(=O)O)c(=O)n2N)cc1,3.1,3.6,-5.8,5.7,i,46.0*
COc1ccc(Cl)cc1N=Cc1c(O)cc(C)oc1=O,-5.2,x,x,x,x,-3.1
COc1ccccc1NC(=O)c1ccc2c(c1)nnn2C,-21.9,4.7,-1.8,-4.2,i,-9.4
O=C(NCc1ccco1)C1Cc2ccccc2CN1S(=O)(=O)c1ccccc1F (stereo not drawn),55.1*,x,x,x,x,-0.1
Clc1nssc1=Nc1nncs1,x,x,x,x,x,-5.1
SMILES,core dimer inh,UBC9 SUMO inh,eIF4E-4G inh,eIF4H inh,PABP polyA inh,MLLE-PAM2 inh
O=C(O)c1ccc2nc(-c3ccccc3)c(-c3ccccc3)nc2c1,-2.3,20.9,-6.4,-10.0,i,10.2
O=C(c1cccn2c(=O)c3cc(Br)ccc3nc12)N1CCN(c2ccccn2)CC1,-2.6,13.7,7.0,-7.5,i,11.0
O=C(NC1CCCC1)c1sc(=S)n2c1[nH]c(=O)c1ccccc12,-3.2,17.0,7.5,2.1,i,27.4
COc1cccc(CNC(=O)c2ccc(CS(=O)Cc3ccc(C)cc3)o2)c1 (stereo not drawn),-9.9,-1.3,x,-9.0,i,10.3
O=C(CC1CCCCC1)NCC1CCCO1 (stereo not drawn),-6.5,-5.1,38.4*,-5.6,i,2.9
CCOC(=O)c1cc(-c2ccccc2)sc1NC(=O)C(C)N1C(=O)c2ccccc2C1=O (stereo not drawn),3.0,-14.0,0.7,-5.4,i,-8.8
COc1ccccc1N1CCN(C(=O)CSc2nc3ccccc3nc2N2CCC(C)CC2)CC1,-1.4,-5.3,x,-4.7,i,15.2
COc1ccc(C2C(C#N)=C(N)SC(N)=C2C#N)cc1OC,60.9*,-0.3,6.8,u,u,124.3
COCC1CCCCN1Cc1cn[nH]c1-c1ccc2cc(OC)ccc2c1 (stereo not drawn),-4.8,15.1,2.7,-12.0,i,-0.7
CCN(CC)c1nc2cc(OC)ccc2cc1C#N,54.7*,-1.7,16.8,u,+,-8.9
COc1ccc(Br)c(C(=O)N2CCN(S(=O)(=O)c3cccs3)CC2)c1,2.1,15.3,-9.4,-6.2,i,6.0
Nc1nc2c(ncn2[C@@H]2O[C@H](CNCc3cnc(N4CCOCC4)nc3)[C@@H](O)[C@H]2O)c(=O)[nH]1,x,x,x,x,x,-5.3
O=C(C[n+]1cccc2ccccc21)c1ccc(Cl)cc1,-1.6,-1.4,x,71.3,+,-0.7
COc1cc2c(C#N)c(N3CCc4ccccc4C3)nc(N)c2c(N)n1,44.7,47.9,x,121.5*,+,1.9
C/C(CC(=O)N1CCN(C=O)CC1)=N\NC(=O)c1cc2ccccc2cc1O,-1.7,65.1*,2.9,102.1*,+,20.3
CCCc1cc(=O)oc2c(CN3CCCC3)c(O)c(Cl)cc12,3.8,43.5,x,108.0*,+,31.8
COc1ccc(NC(=O)c2ccc(Cl)c(S(=O)(=O)NCC3CCCO3)c2)c(OC)c1 (stereo not drawn),13.6,4.3,x,-5.7,i,13.2
COc1ccc(-c2nnc(NC(=O)c3cccs3)s2)c(OC)c1,26.3,20.8,14.3,54.7*,i,-0.1
O=C(NNc1ccc([N+](=O)[O-])cn1)Nc1ccc(N=Nc2ccccc2)cc1,x,x,x,x,x,-54.5
Cc1cc(C2C(C#N)=C(N)Oc3n[nH]c(C)c32)c(C)s1 (stereo not drawn),0.4,11.7,1.0,-3.8,i,14.4
COc1ccccc1NC(=O)C1=C(C)NC(=O)NC1c1ccccc1F (stereo not drawn),9.3,-2.6,-2.6,-1.6,i,-10.6
Cc1ccc(S(=O)(=O)Cc2ccc(C(=O)O)o2)cc1,3.8,13.2,14.0,85.6*,+,22.5
CN(C)C1=C(Cl)C(=O)N(c2ccc(Cl)c(Cl)c2)C1=O,2.7,33.7,-11.9,99.3,+,60.4
